# Results from different studies.
# Lines come from different studies, so protocols differ.
assay,test system,setting,quantity,value,SMILES
,"male BALB/c mouse, plasma","intravenous, 20 mg/kg, single dose",MRT(0-t),0.71 h,C=CS(=O)(=O)c1ccc(Nc2nc(OCC3CCCCC3)c3nc[nH]c3n2)cc1
metabolic stability,"human, liver microsomes",1 µM,half-life,> 3 h,NC(=O)N1c2ccccc2C=Cc2ccccc21
,"mouse, plasma","intraperitoneal, 15 mg/kg, single dose",MRT,3.09 h,CCN1CCN(Cc2ccc(NC(=O)c3ccc(C)c(NC(=O)c4cncc(-c5cccs5)c4)c3)cc2C(F)(F)F)CC1
metabolic stability,"human, liver microsomes",1 µM,half-life,0.0137 h,CCC(CC)COC(=O)[C@H](C)N[P@](=O)(OC[C@@H]1C[C@@H](O)[C@H](n2cnc3c(N)ncnc32)O1)Oc1ccccc1
metabolic stability,"human, plasma",,half-life,36.9 h,CSc1nccc(C(=O)N[C@@H](CCC(=O)O)C(=O)N[C@@H](Cc2ccc3ccccc3c2)C(=O)N[C@@H](CC(C)C)C(=O)NC2CC2c2ccccc2)n1 (stereo partly shown)
,"male C57BL/6 mouse, plasma","intraperitoneal, 10 mg/kg",MRT(0-inf),0.781 h,CCOc1ccc(N(C)S(=O)(=O)c2cc(Cl)sc2C(=O)Nc2cc(Cl)cc(C(=O)O)c2)cc1OC
,"male CD-1 mouse, plasma","intravenous, 1 mg/kg",MRT(0-inf),0.11 h,O=[N+]([O-])c1ccc(-c2ccc(O)cc2)c2cccnc12
,"male Kunming mouse, liver","oral, 20 mg/kg",MRT,5.7 h,CC(=O)O[C@@]12CO[C@@H]1C[C@H](O)[C@@]1(C)C(=O)[C@H](O)C3=C(C)[C@@H](OC(=O)[C@H](O)[C@@H](NC(=O)OC(C)(C)C)c4ccccc4)C[C@@](O)([C@@H](OC(=O)c4ccccc4)[C@H]21)C3(C)C
,"male CD-1 mouse, brain",subcutaneous,MRT(0-inf),1.72 h,COc1cc(C(=O)OCCCN2CCCN(CCCOC(=O)c3cc(OC)c(OC)c(OC)c3)CC2)cc(OC)c1OC
,"male C57BL/6 mouse, brain","intraperitoneal, 10 mg/kg",MRT(0-inf),3.28 h,CCOC(=O)c1cc(Cl)cc(NC(=O)c2sc(Cl)cc2S(=O)(=O)N(C)c2ccc(OCC)c(OC)c2)c1
